Test results taken from ChEMBL document CHEMBL3232947, “Inhibitory effect of turmeric curcuminoids on FLT3 expression and cell cycle arrest in the FLT3-overexpressing EoL-1 leukemic cell line” (J Nat Prod, 2014).

Experiments:
[1] = Cytotoxicity against human EOL-1 cells after 48 hrs by MTT assay; format: functional, cell-based; conditions: EOL1, 48 h
Outline: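 Cells seeded at 5.0 × 10^4/well, preincubated 24 h at 37 °C, then exposed to 1.56–50 μM for 48 h (0.1% DMSO vehicle); MTT 4 h at 37 °C, formazan dissolved in DMSO, A578 (ref 630 nm). IC50 = lowest concentration giving 50% growth reduction vs vehicle; mean ± SEM, three independent experiments in triplicate.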

[2] = system: EOL1; test: Reduction in Flt3 protein level in human EOL-1 cells at 10 uM after 12 hrs by Western blot analysis; format: functional; conditions: EOL1, 12 h
Outline: (§1)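 Treated EoL-1 lysed in RIPA buffer, protein by Folin-Lowry, resolved on 12% SDS-PAGE; probed with rabbit polyclonal anti-FLT3 or anti-STAT5A (1:500) and anti-GAPDH (1:1000), HRP anti-rabbit secondary, chemiluminescence. Band intensities normalized to GAPDH and compared with vehicle control; mean ± SEM, three independent experiments.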

[3] = system: EOL1; test: Reduction in Flt3 protein level in human EOL-1 cells at 10 uM after 24 hrs by Western blot analysis; format: functional; conditions: EOL1, 24 h; outline: as §1
[4] = system: EOL1; test: Reduction in Flt3 protein level in human EOL-1 cells at 10 uM after 48 hrs by Western blot analysis; format: functional; conditions: EOL1, 48 h; outline: as §1
[5] = system: EOL1; test: Reduction in Flt3 protein level in human EOL-1 cells at 15 uM after 24 hrs by Western blot analysis; format: functional; conditions: EOL1, 24 h; outline: as §1
[6] = system: EOL1; test: Reduction in Flt3 protein level in human EOL-1 cells at 15 uM after 48 hrs by Western blot analysis; format: functional; conditions: EOL1, 48 h; outline: as §1
[7] = Cell cycle arrest in human EOL-1 cells assessed as accumulation at G0/G1 phase at 4 uM after 48 hrs by flow cytometry (reference value: 54 %); format: functional, cell-based; conditions: EOL1
[8] = Cell cycle arrest in human EOL-1 cells assessed as accumulation at G0/G1 phase at 3 uM after 12 hrs by flow cytometry (reference value: 54 %); format: functional, cell-based; conditions: EOL1
[9] = Cell cycle arrest in human EOL-1 cells assessed as accumulation at G0/G1 phase at 5 uM after 12 hrs by flow cytometry (reference value: 54 %); format: functional, cell-based; conditions: EOL1
[10] = system: EOL1; test: Reduction in Flt3 protein level in human EOL-1 cells at 4 uM after 12 hrs by Western blot analysis; format: functional; conditions: EOL1, 12 h; outline: as §1
[11] = system: EOL1; test: Reduction in Flt3 protein level in human EOL-1 cells at 4 uM after 24 hrs by Western blot analysis; format: functional; conditions: EOL1, 24 h; outline: as §1
[12] = system: EOL1; test: Reduction in Flt3 protein level in human EOL-1 cells at 4 uM after 48 hrs by Western blot analysis; format: functional; conditions: EOL1, 48 h; outline: as §1
[13] = system: EOL1; test: Reduction in Flt3 protein level in human EOL-1 cells at 3 uM after 12 hrs by Western blot analysis; format: functional; conditions: EOL1, 12 h; outline: as §1
[14] = system: EOL1; test: Reduction in Flt3 protein level in human EOL-1 cells at 5 uM after 12 hrs by Western blot analysis; format: functional; conditions: EOL1, 12 h; outline: as §1
[15] = system: EOL1; test: Reduction in STAT5A protein level in human EOL-1 cells at 3 uM after 12 hrs by Western blot analysis; format: functional; conditions: EOL1, 12 h; outline: as §1
[16] = system: EOL1; test: Reduction in STAT5A protein level in human EOL-1 cells at 4 uM after 12 hrs by Western blot analysis; format: functional; conditions: EOL1, 12 h; outline: as §1
[17] = system: EOL1; test: Reduction in STAT5A protein level in human EOL-1 cells at 5 uM after 12 hrs by Western blot analysis; format: functional; conditions: EOL1, 12 h; outline: as §1
[18] = system: EOL1; test: Reduction in STAT5A protein level in human EOL-1 cells after 12 hrs by Western blot analysis; format: functional, cell-based; outline: as §1
[19] = system: EOL1; test: Reduction in Flt3 protein level in human EOL-1 cells after 12 hrs by Western blot analysis; format: functional, cell-based; outline: as §1
[20] = Antiproliferative activity against human EOL-1 cells at 3 uM after 12 hrs by trypan blue exclusion assay; format: functional, EOL1
Outline: (§2)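 EoL-1 cells (RPMI-1640, 10% fetal calf serum, L-glutamine, penicillin/streptomycin) exposed 12 h; viable counts by trypan blue exclusion over time; growth rate (cells/h) taken as slope of cell number vs incubation time, compared with vehicle-control growth rate.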

[21] = Antiproliferative activity against human EOL-1 cells at 4 uM after 12 hrs by trypan blue exclusion assay; format: functional, EOL1; outline: as §2
[22] = Antiproliferative activity against human EOL-1 cells at 5 uM after 12 hrs by trypan blue exclusion assay; format: functional, EOL1; outline: as §2
[23] = Cell cycle arrest in human EOL-1 cells assessed as accumulation at G0/G1 phase at 4 uM after 12 hrs by flow cytometry (reference value: 54 %); format: functional, cell-based; conditions: EOL1
[24] = Cell cycle arrest in human EOL-1 cells assessed as accumulation at G0/G1 phase at 4 uM after 24 hrs by flow cytometry (reference value: 54 %); format: functional, cell-based; conditions: EOL1
[25] = Cell cycle arrest in human EOL-1 cells assessed as accumulation at G0/G1 phase after 12 hrs by flow cytometry relative to control; conditions: EOL1

COc1cc(/C=C/C(O)=C/C(=O)/C=C/c2ccc(O)cc2)ccc1O [DEMETHOXYCURCUMIN]
IC50 [1]: 15.6 µM
inhibition at 10 µM [2]: 4%
inhibition at 10 µM [3]: 32%
inhibition at 10 µM [4]: 46%

O=C(/C=C/c1ccc(O)cc1)CC(=O)/C=C/c1ccc(O)cc1 [BISDEMETHOXYCURCUMIN]
IC50 [1]: 22.3 µM
inhibition at 15 µM [5]: 26%
inhibition at 15 µM [6]: 3%

COc1cc(/C=C/C(=O)CC(=O)/C=C/c2ccc(O)c(OC)c2)ccc1O [CURCUMIN]
Activity [7]: 54%
Activity [8]: 66%
Activity [9]: 75%
IC50 [1]: 6.7 µM
inhibition at 4 µM [10]: 37%
inhibition at 4 µM [11]: 33%
inhibition at 4 µM [12]: 12%
inhibition at 3 µM [13]: 17%
inhibition at 5 µM [14]: 70%
inhibition at 3 µM [15]: 13%
inhibition at 4 µM [16]: 44%
inhibition at 5 µM [17]: 82%
inhibition [18]: Dose-dependent effect
inhibition [19]: Dose-dependent effect
Activity [20]: 17%
Activity [21]: 25%
Activity [22]: 58%
Activity [23]: 71%
Activity [24]: 58%
Activity [25]: Dose-dependent effect
